Test results from ChEMBL document CHEMBL4765491, “Discovery of Potent and Selective Methylenephosphonic Acid CD73 Inhibitors” (J Med Chem, 2021).

Columns and labels:
5'-nucleotidase = 5'-nucleotidase (Homo sapiens, UniProt P21589); experiment: Inhibition of human CD73 expressed in CHO cells incubated for 60 mins before addition of AMP and further incubated for 60 mins by colorimetric assay; type: cell-based
How it was run: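 Thawed stable CD73-CHO cells in HEPES pH 7.4 saline buffer with 0.1% glucose, 1500 cells/well. Preincubated 60 min at 37 °C with 16-point 1:3 compound dilutions (final 100–0 or 0.1–0 μM; 10 or 2% DMSO). 25 μM AMP then added, 60 min at 37 °C/5% CO2. Supernatant phosphate measured with PiColorLock Gold. Activity normalized to DMSO and no-cell wells. IC50 from a four-parameter fit.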

[1] = Half life in Sprague-Dawley rat at 0.25 to 0.5 mg/kg, iv measured up to 24 hrs by LC-MS/MS analysis; type: ADME, organism-based; settings: in vivo, dose 0.25-0.5 mg/kg
How it was run: (§1)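 Male SD rats (0.27–0.30 kg), acclimated. Single IV bolus via femoral vein at 0.25 or 0.5 mg/kg in 31.6% DMA/36.8% ethanol/31.6% PEG. Jugular blood at predose, 5, 15, 30 min, 1, 2, 4, 6, 8, 24 h, collected into K2-EDTA; plasma spun at 4 °C, stored −80 °C until analysis.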

[2] = Clearance in Sprague-Dawley rat at 0.25 to 0.5 mg/kg, iv measured up to 24 hrs by LC-MS/MS analysis; type: ADME, organism-based; settings: in vivo, dose 0.25-0.5 mg/kg; how it was run: as §1

5'-nucleotidase, sequence (P21589 whole entry): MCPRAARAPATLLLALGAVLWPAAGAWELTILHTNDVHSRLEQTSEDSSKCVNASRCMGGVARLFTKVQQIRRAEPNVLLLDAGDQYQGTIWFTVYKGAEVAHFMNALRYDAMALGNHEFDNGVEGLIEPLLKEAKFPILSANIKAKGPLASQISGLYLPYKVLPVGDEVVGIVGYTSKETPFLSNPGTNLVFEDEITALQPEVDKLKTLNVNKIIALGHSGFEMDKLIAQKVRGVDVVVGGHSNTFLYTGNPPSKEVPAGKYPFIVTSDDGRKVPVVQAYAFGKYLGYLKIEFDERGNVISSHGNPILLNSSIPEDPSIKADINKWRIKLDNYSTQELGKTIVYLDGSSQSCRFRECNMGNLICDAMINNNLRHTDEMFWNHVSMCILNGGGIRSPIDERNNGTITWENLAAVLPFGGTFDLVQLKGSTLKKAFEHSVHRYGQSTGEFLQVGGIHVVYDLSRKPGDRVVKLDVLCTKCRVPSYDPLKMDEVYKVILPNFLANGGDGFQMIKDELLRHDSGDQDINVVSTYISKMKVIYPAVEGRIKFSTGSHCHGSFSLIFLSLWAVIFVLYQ

Row | Compound | IC50 (5'-nucleotidase) | half-life [1] | clearance [2]
1 | O=C(O)C(OC[C@H]1O[C@@H](n2cnc3c(NCc4ccccc4)nc(Cl)nc32)[C@H](O)[C@@H]1O)P(=O)(O)O (stereo partly specified) | 110 nM |  | 
2 | O=P(O)(O)COC[C@H]1O[C@@H](n2cnc3c(NCc4ccccc4)nc(Cl)nc32)[C@H](O)[C@@H]1O | 58 nM |  | 
3 | O=P(O)(O)COC[C@H]1O[C@@H](n2cnc3c(NCC4CCCC4)nc(Cl)nc32)[C@H](O)[C@@H]1O | 124 nM |  | 
4 | C[C@H](Nc1nc(Cl)nc2c1cnn2[C@@H]1O[C@H](COCP(=O)(O)O)[C@@H](O)[C@H]1O)c1ccc(F)cc1 |  | 4.5 h | 0.333 mL/min/kg
5 | CN(Cc1ccccc1Cl)c1nc(Cl)nc2c1ncn2[C@@H]1O[C@H](COCP(=O)(O)O)[C@@H](O)[C@H]1O | 46 nM |  | 
6 | C[C@H](Nc1cc(Cl)nc2c1cnn2[C@@H]1O[C@H](COCP(=O)(O)O)[C@@H](O)[C@H]1O)c1ccc(F)cc1 |  | 4 h | 0.3 mL/min/kg
7 | O=P(O)(O)COC[C@H]1O[C@@H](n2cnc3c(N4CCCC4)nc(Cl)nc32)[C@H](O)[C@@H]1O | 45 nM |  | 
8 | Cn1cc(CNc2nc(Cl)nc3c2ncn3[C@@H]2O[C@H](COCP(=O)(O)O)[C@@H](O)[C@H]2O)cn1 | 201 nM |  | 
9 | O=P(O)(O)COC[C@H]1O[C@@H](n2cnc3c(NCCc4ccccc4)nc(Cl)nc32)[C@H](O)[C@@H]1O | 105 nM |  | 
10 | O=P(O)(O)COC[C@H]1O[C@@H](n2cnc3c(NC4CCCC4)nc(COC4CCNC4)nc32)[C@H](O)[C@@H]1O (stereo partly specified) | > 10000 nM |  | 
11 | O=P(O)(O)COC[C@H]1O[C@@H](n2cnc3c(NC4CCCC4)cc(Cl)nc32)[C@H](O)[C@@H]1O | 33 nM |  | 
12 | O=P(O)(O)COC[C@H]1O[C@@H](n2ncc3c(NC4CCCC4)cc(Cl)nc32)[C@H](O)[C@@H]1O | 4.5 nM |  | 
13 | O=P(O)(O)COC[C@H]1O[C@@H](n2cnc3c(NC4CCCC4)nc(-c4ccccc4)nc32)[C@H](O)[C@@H]1O | 245 nM |  | 
14 | O=P(O)(O)COC[C@H]1O[C@@H](n2cnc3c(N[C@@H]4CCOC4)nc(Cl)nc32)[C@H](O)[C@@H]1O | 84 nM |  | 
15 | O=P(O)(O)COC[C@H]1O[C@@H](n2cnc3c(NCCc4ccccc4F)nc(Cl)nc32)[C@H](O)[C@@H]1O | 121 nM |  | 
16 | O=P(O)(O)CCCOC[C@H]1O[C@@H](n2cnc3c(NCc4ccccc4)nc(Cl)nc32)[C@H](O)[C@@H]1O | > 10000 nM |  | 
17 | O=P(O)(O)COC[C@H]1O[C@@H](n2cnc3c(NC4CCC4)nc(Cl)nc32)[C@H](O)[C@@H]1O | 83 nM |  | 

Row | Compound | IC50 (5'-nucleotidase) | half-life [1] | clearance [2]
18 | O=P(O)(O)COC[C@H]1O[C@@H](n2cnc3c(NC4CCCC4)nc(COc4ccccc4)nc32)[C@H](O)[C@@H]1O | 13 nM |  | 
19 | O=P(O)(O)COC[C@H]1O[C@@H](n2cnc3c(NCc4ccccc4Cl)nc(Cl)nc32)[C@H](O)[C@@H]1O | 46 nM |  | 
20 | O=P(O)(O)CCOC[C@H]1O[C@@H](n2cnc3c(NCc4ccccc4)nc(Cl)nc32)[C@H](O)[C@@H]1O | > 10000 nM |  | 
21 | O=P(O)(O)OP(=O)(O)OC[C@H]1O[C@@H](n2cnc3c(NCc4ccccc4)nc(Cl)nc32)[C@H](O)[C@@H]1O | 0.4 nM |  | 
22 | Cc1ccccc1-c1nc(NC2CCCC2)c2ncn([C@@H]3O[C@H](COCP(=O)(O)O)[C@@H](O)[C@H]3O)c2n1 | 3500 nM |  | 
23 | O=P(O)(O)COC[C@H]1O[C@@H](n2cnc3c(NC4CCCC4)nc(Cl)nc32)[C@H](O)[C@@H]1O | 26 nM | 0.97 h | 6.17 mL/min/kg
24 | O=P(O)(O)COC[C@H]1O[C@@H](n2cnc3c(NCc4ccccn4)nc(Cl)nc32)[C@H](O)[C@@H]1O | 382 nM |  | 
25 | O=P(O)(O)COC[C@H]1O[C@@H](n2cnc3c(NC4CC4)nc(Cl)nc32)[C@H](O)[C@@H]1O | 588 nM |  | 
26 | COc1ccccc1CCNc1nc(Cl)nc2c1ncn2[C@@H]1O[C@H](COCP(=O)(O)O)[C@@H](O)[C@H]1O | 173 nM |  | 
27 | C[C@H](Nc1nc(Cl)nc2c1ncn2[C@@H]1O[C@H](COCP(=O)(O)O)[C@@H](O)[C@H]1O)c1ccccc1 | 65 nM | 1.2 h | 2.33 mL/min/kg
28 | C[C@@H](Nc1nc(Cl)nc2c1ncn2[C@@H]1O[C@H](COCP(=O)(O)O)[C@@H](O)[C@H]1O)c1ccccc1 | 156 nM |  | 
29 | C[C@H](Nc1nc(Cl)nc2c1cnn2[C@@H]1O[C@H](COCP(=O)(O)O)[C@@H](O)[C@H]1O)c1ccccc1 |  | 2.4 h | 0.517 mL/min/kg
30 | COCc1nc(NC2CCCC2)c2ncn([C@@H]3O[C@H](COCP(=O)(O)O)[C@@H](O)[C@H]3O)c2n1 | 118 nM |  | 
31 | O=C(O)C(OC[C@H]1O[C@@H](n2cnc3c(NCc4ccccc4)nc(Cl)nc32)[C@H](O)[C@@H]1O)C(=O)O | 1000 nM |  | 
32 | O=P(O)(O)COC[C@H]1O[C@@H](n2cnc3c(N4CCOCC4)nc(Cl)nc32)[C@H](O)[C@@H]1O | 148 nM |  | 
33 | CC(C)Nc1nc(Cl)nc2c1ncn2[C@@H]1O[C@H](COCP(=O)(O)O)[C@@H](O)[C@H]1O | 192 nM |  | 
34 | Cn1cnnc1CNc1nc(Cl)nc2c1ncn2[C@@H]1O[C@H](COCP(=O)(O)O)[C@@H](O)[C@H]1O | 3200 nM |  | 
